# Experimental data published in ChEMBL document CHEMBL3860087, “New Broad-Spectrum Antibacterial Amphiphilic Aminoglycosides Active against Resistant Bacteria: From Neamine Derivatives to Smaller Neosamine Analogues” (J Med Chem, 2016).
# Tests used:
# [1] = test system: Staphylococcus aureus; test: Antibacterial activity against Staphylococcus aureus ATCC 25923 by microdilution method; format: functional
# Method in brief: (§1)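 Broth microdilution per CLSI in cation-adjusted Mueller–Hinton broth. Strains were grown overnight at 37 °C on trypticase soy agar, and a fresh culture was used. Starting inoculum was 10^6 cells.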
# [2] = test system: Staphylococcus aureus; test: Antibacterial activity against NorA expressing Staphylococcus aureus 1 by microdilution method
# [3] = test system: Staphylococcus aureus; test: Antibacterial activity against healthcare-acquired methicillin-resistant Staphylococcus aureus ATCC 33592 by microdilution method; format: functional; method in brief: as §1
# [4] = test system: Pseudomonas aeruginosa; test: Antibacterial activity against Pseudomonas aeruginosa ATCC 27853 by microdilution method; format: functional
# Method in brief: (§2)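 Strains grown overnight at 37 °C on trypticase soy agar; MIC by broth microdilution from fresh culture in cation-adjusted Mueller–Hinton broth, starting inoculum 10^6 cells, following CLSI recommendations.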
# [5] = test system: Pseudomonas aeruginosa; test: Antibacterial activity against AAC6'-2A expressing Pseudomonas aeruginosa F03 by microdilution method; format: functional; method in brief: as §2
# [6] = test system: Pseudomonas aeruginosa; test: Antibacterial activity against MexXY expressing Pseudomonas aeruginosa PA22 by microdilution method; format: functional; method in brief: as §2
# [7] = test system: Pseudomonas aeruginosa; test: Antibacterial activity against triABC deficient Pseudomonas aeruginosa PA406 by microdilution method; format: functional; method in brief: as §2
# [8] = test system: Acinetobacter lwoffii; test: Antibacterial activity against Acinetobacter lwoffii ATCC 17925 by microdilution method; format: functional; method in brief: as §2
# [9] = test system: Acinetobacter lwoffii; test: Antibacterial activity against APH3'-VIA expressing Acinetobacter lwoffii AI.88-483 by microdilution method; format: functional; method in brief: as §2
# [10] = test system: Escherichia coli; test: Antibacterial activity against AAC6'-IB expressing Escherichia coli PAZ505H8101 by microdilution method; format: functional; method in brief: as §2
# [11] = test system: Escherichia coli; test: Antibacterial activity against ANT2''-IA expressing Escherichia coli L8058.1 by microdilution method; format: functional; method in brief: as §2
# [12] = test system: Klebsiella pneumoniae; test: Antibacterial activity against Klebsiella pneumoniae ATCC 700603 by microdilution method; format: functional; method in brief: as §2
# [13] = Cytotoxicity against mouse J774 cells assessed as cell viability at 10 uM after 24 hrs by MTT assay relative to control; format: toxicity, cell-based; settings: J774 cells, read-out: Activity
# Method in brief: (§3)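 Murine J774 macrophages exposed 24 h to 10 or 30 μM compound, then 1 h with 0.2 mg/mL MTT; reaction stopped with DMSO, OD read at 570 nm as metabolic-activity viability. Number of independent experiments given per value.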
# [14] = test system: Escherichia coli; test: microbe, parasite or virus in culture; settings: ATCC 25922
# [15] = Cytotoxicity against mouse J774 cells assessed as cell viability at 30 uM after 24 hrs by MTT assay relative to control; format: toxicity, cell-based; settings: J774 cells, read-out: Activity; method in brief: as §3
Compound,MIC [1] [µg/mL],MIC [2] [µg/mL],MIC [3] [µg/mL],MIC [4] [µg/mL],MIC [5] [µg/mL],MIC [6] [µg/mL],MIC [7] [µg/mL],MIC [8] [µg/mL],MIC [9] [µg/mL],MIC [10] [µg/mL],MIC [11] [µg/mL],MIC [12] [µg/mL],"viability at 24 h, 10 µM [13] [%]",MIC [14] [µg/mL],"viability at 24 h, 30 µM [15] [%]"
NC[C@H]1O[C@H](O[C@H]2[C@H](O)[C@@H](O)[C@H](N)C[C@@H]2N)[C@H](N)[C@@H](OCc2ccc3ccccc3c2)[C@@H]1OCc1ccc2ccccc2c1,2 to 4,2 to 4,4 to 8,16,128,128,2 to 4,4,> 128,8 to 16,16 to 32,> 128,79.1,16 to 32,–
C=CCO[C@H]1O[C@H](CN)[C@@H](O)[C@H](O)[C@H]1N,> 128,> 128,> 128,> 128,> 128,> 128,> 128,> 128,> 128,> 128,> 128,> 128,82.2,> 128,82.1
NC[C@H]1O[C@H](O[C@H]2[C@H](O)[C@@H](O)[C@H](N)C[C@@H]2N)[C@H](N)[C@@H](O)[C@@H]1O [NEAMINE],16 to 32,8,> 128,> 128,> 128,> 128,64,0.5,> 128,> 128,32,32,94.8,32,84.4
CCCCCCCCCO[C@@H]1[C@@H](N)[C@@H](OC[C@@H](O)CN)O[C@H](CN)[C@H]1OCCCCCCCCC,2,1,2,4 to 8,8,8,4 to 8,2,4,4,4 to 8,8,85.1,4,7.2
CCCCCCCCCO[C@@H]1[C@@H](N)[C@@H](OC[C@H](O)CN)O[C@H](CN)[C@H]1OCCCCCCCCC,2,2,2,8,8,8,8,2,8,4,4,8 to 16,88,4,14.4
C=CCO[C@H]1O[C@H](CN)[C@@H](OCCCc2ccc3ccccc3c2)[C@H](OCCCc2ccc3ccccc3c2)[C@H]1N,4 to 8,4,4 to 8,128,> 128,> 128,32,4 to 8,64,64,64,128,105,32 to 64,7
NC[C@H]1O[C@H](O[C@H]2[C@H](O)[C@@H](OCc3ccc4ccccc4c3)[C@H](N)C[C@@H]2N)[C@H](N)[C@@H](OCc2ccc3ccccc3c2)[C@@H]1O,8,4 to 8,8 to 16,64 to 128,64 to 128,> 128,2 to 4,4 to 8,128,32,64 to 128,128,86,32 to 64,75.9
CCCCCCCCCO[C@@H]1[C@@H](N)[C@@H](OCC(O)CNCCN)O[C@H](CN)[C@H]1OCCCCCCCCC (mixture of isomers),2,2,2,8,4 to 8,4 to 8,8,2,16 to 32,4 to 8,4 to 8,8 to 16,87.5,8,53
C=CCO[C@H]1O[C@H](CN)[C@@H](OCc2ccc3ccccc3c2)[C@H](OCc2ccc3ccccc3c2)[C@H]1N,8,8,8,> 128,> 128,> 128,32,8,64,64,128,> 128,86.9,64,28.3
NC[C@H]1O[C@H](O[C@H]2[C@H](O)[C@@H](O[C@H]3O[C@H](CO)[C@@H](O)[C@H](N)[C@H]3O)[C@H](N)C[C@@H]2N)[C@H](N)C[C@@H]1O [TOBRAMYCIN],0.25,0.5,64,< 0.25,128,0.5,< 0.25,< 0.25,0.5 to 1,32,64,4 to 8,99.7,1,83.2
CCCCCCCCCO[C@@H]1[C@@H](N)[C@@H](OC[C@H](O)CN=[N+]=[N-])O[C@H](CN)[C@H]1OCCCCCCCCC,2,2,2,> 128,> 128,128,> 128,4,> 128,> 128,> 128,> 128,62.2,32,5.9
NCC[C@H](O)C(=O)N[C@@H]1C[C@H](N)[C@@H](O[C@H]2O[C@H](CN)[C@@H](O)[C@H](O)[C@H]2O)[C@H](O)[C@H]1O[C@H]1O[C@H](CO)[C@@H](O)[C@H](N)[C@H]1O [AMIKACIN],4,2,8 to 16,2 to 4,8,8,1,< 0.25,128,64,2,1,81.2,4,92
GENTAMICIN,0.25 to 0.5,–,1,1,> 128,4,< 0.25,< 0.25,2,1,64,4 to 8,–,–,–
NC[C@@H]1O[C@H](O[C@H]2[C@@H](O)[C@H](O[C@@H]3[C@@H](O)[C@H](N)C[C@H](N)[C@H]3O[C@H]3O[C@H](CN)[C@@H](O)[C@H](O)[C@H]3N)O[C@@H]2CO)[C@H](N)[C@@H](O)[C@@H]1O [FRAMYCETIN],1 to 2,0.5,> 128,64,128,32 to 64,2,< 0.25,64 to 128,4,1,4 to 8,87.3,2,69.8
